According to PubChem BioAssay AID449763 (Sanford-Burnham Center for Chemical Genomics, 2010):
Out of some 330,000 compounds screened, about 1,100 (0.33%) were called active.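 Rule for the calls: active = at 10 µM dose, activation of 40% or more, normalized to positive control; inactive = the rest.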 The sample as a whole holds a higher share of actives than the screen did.

experiment: activators of apoptotic CHOP UPR arm, primary screen, cell-based, CHO-CHOP luciferase reporter, luminescence, uHTS (AID 449763); details: at 10 µM, active compounds read high, percent of tunicamycin response over DMSO baseline;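 note: 100% = tunicamycin at 10 µg/mL and 0% = DMSO alone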
In short: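 Test system: CHO-CHOP cells, stable luciferase reporter of PERK-eIF2a-CHOP signalling | Quantity: 500 CHO-CHOP cells per well | Buffer or medium: F12 plus 10% serum | Compound dosing: 10 µM single point, 0.5% DMSO | Schedule: 6 h compound treatment, 37 °C | Signal: Luciferase luminescence | Control set: Tunicamycin high control, DMSO low control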

Compound	activation
O=C(c1c(F)cccc1F)N1CCN(S(=O)(=O)c2ccc3c(c2)OCCO3)CC1	2.02% (inactive)
O=C(CSc1nc2ccccc2c(=O)n1CCCO)NC1CC1	1.02% (inactive)
Cc1ccc(Cc2cnc(NC(=O)/C(C#N)=C/c3ccc(-c4cccc([N+](=O)[O-])c4)o3)s2)cc1	73.3% (active)
Cc1cc(C(=O)CCl)c(C)n1CC1COc2ccccc2O1 (stereo not given)	174% (active)
Cc1nc2sc3c(c2c(=O)n1NC(=O)CCl)CCCC3	1.06% (inactive)
COc1ccc(/C=N/Nc2cc(N3CCOCC3)nc(C)n2)c(OC)c1	8.25% (inactive)
CCCCOc1ccc(N(CC(=O)NCC2CCCO2)C(=O)CCC(=O)Nc2cc(C)ccn2)cc1 (stereo not given)	-1.23% (inactive)
COc1ccc(CCNC(=S)N2CCN(S(=O)(=O)c3ccc(Cl)cc3)CC2)cc1	1.93% (inactive)
O=C(CN1C(=O)c2cccnc2Oc2ccc(Cl)cc21)Nc1ccc(F)cc1	1.1% (inactive)
CC1(C)CC(=O)C=C(NC2CC(C)(C)NC(C)(C)C2)C1	0.506% (inactive)
Cc1ccc(CN2CCCOCCS2(=O)=O)cc1	-0.00453% (inactive)
Cc1onc(C(=O)NN)c1-c1csc(COc2ccccc2)n1	-0.475% (inactive)
CCCCCCC(=O)N(O)C1CC(=O)N(c2ccccc2)C1=O (stereo not given)	1.5% (inactive)
Cc1c(CN2CCC(n3nccc3NC(=O)CCc3ccccc3)CC2)cnn1C	1.65% (inactive)
Nc1nc(O)c(CC(=O)O)s1	-0.635% (inactive)
C[C@H](C(=O)CC(=O)OC(C)(C)C)[C@H](O)c1ccc(C(F)(F)F)cc1	1.59% (inactive)
COc1ccc(-c2ccc(Nc3ccc(S(=O)(=O)N4CCCC4)cc3)nn2)cc1OC	3.88% (inactive)
COc1cc(NC(=O)c2[nH]cnc2C(N)=O)cc(C(=O)Nc2cccc(C(F)(F)F)c2)c1	12.8% (inactive)
CCC(=O)Nc1sc(C(=O)Nc2ccccc2)c(C)c1C(=O)OC	-0.316% (inactive)
COc1ccc(/C=N/N=C2/C(=O)Nc3ccccc32)cc1O	10.4% (inactive)
O=C(/C(=C/c1cccc(Cl)c1)c1nc2ccccc2[nH]1)c1ccccc1	349% (active)
COc1ccc(N=C2SC(C(=O)Nc3ccc(F)cc3)CC(=O)N2C)cc1 (stereo not given)	-0.141% (inactive)

Compound	activation
Cc1ccc(CCCOC(=O)C[N+]2(C)CCCC2)cc1	1.65% (inactive)
CCOC(=O)CCc1c(C)c(C#N)c2[nH]c3ccccc3n2c1=O	-1.06% (inactive)
O=C(/C=C/c1cccs1)c1cc(Cl)ccc1OC(=O)N1CCOCC1	2.72% (inactive)
Cc1ccccc1CN(c1ccc(C(=O)NCC2CCCO2)cc1)S(C)(=O)=O (stereo not given)	-1.43% (inactive)
COc1cc(CC(=O)N/N=C/c2ccccc2)c([N+](=O)[O-])cc1OC	0.0789% (inactive)
COc1ccc(OC)c(Nc2nc(-c3ccc(O)c(O)c3)cs2)c1	74.3% (active)
CC(C)=CCC/C(C)=C/C(=O)O	0.467% (inactive)
CCc1ccccc1NC(=O)[C@@H]1CCC(=O)N1C1OC(=O)c2c1ccc(OC)c2OC (stereo not given in full)	-1.13% (inactive)
Nc1ccccc1SC(C[N+](=O)[O-])c1ccccc1 (stereo not given)	181% (active)
COc1ccc(C2=NOC(Cn3nc(C(=O)NCc4ccc5c(c4)OCO5)cc3-c3ccccc3)C2)cc1 (stereo not given)	0.69% (inactive)
CCN(C(=O)COC(=O)/C=C/c1nc2ccccc2s1)C1CCS(=O)(=O)C1 (stereo not given)	0.0282% (inactive)
COc1ccc(C2=NN(C(=O)c3ccccc3C(=O)O)C(c3ccccc3O)C2)cc1 (stereo not given)	4.22% (inactive)
CC(C)CCNC(=O)Cn1c(=O)oc2cc(S(=O)(=O)N3CC(C)CC(C)C3)ccc21 (stereo not given)	0.0919% (inactive)
COc1ccc(CN2C(=O)CN=C2Nc2ccc(C)cc2C)cc1	1.91% (inactive)
O=C1CCN(C(=O)Nc2ccccc2)N1	-2.23% (inactive)
O=C1C(=O)N(CC2COc3ccccc3O2)c2ccccc21 (stereo not given)	2.24% (inactive)
CN(C)c1ccc(/C=N/Nc2cc(N3CCOCC3)nc(N3CCOCC3)n2)cc1	-1.02% (inactive)
C1=C(N2CCOCC2)/C(=C/c2nc3ccccc3[nH]2)CC1	-3.2% (inactive)
CCOc1ccc2nc(Cl)c(C3CC(c4ccccc4)=NN3C(=O)c3cccs3)cc2c1 (stereo not given)	85.3% (active)
O=C(O)C1C2C=CC(C2)C1C(=O)NCc1ccccc1 (stereo not given)	-1.58% (inactive)
O=C(NCc1ccco1)c1sc2cccc(F)c2c1Cl	2.12% (inactive)
Cc1cc(N/N=C\c2ccc(Br)cc2)nc(-n2nc(C)cc2C)n1	49.5% (active)

Compound	activation
O=C(NNS(=O)(=O)c1ccccc1)c1cnn(-c2ccc(Cl)cc2)c1C(F)(F)F	2.88% (inactive)
CCCOC1CCCN(Cc2cn(C)nc2-c2ccccc2F)C1 (stereo not given)	44.6% (active)
CCc1ccc(CNC(=O)C2CCCN(c3nc4ccccc4o3)C2)cc1 (stereo not given)	-2.13% (inactive)
CCOC(=O)c1cnc(Nc2nc3ccccc3o2)nc1CSC(=S)N1CCCCC1	152% (active)
O=C(CSc1ccccc1)Nc1ccc(C(=O)Nc2cccc(O)c2)cc1	2.1% (inactive)
O=C(CN1CCN(S(=O)(=O)c2cc(Cl)ccc2Cl)CC1)c1ccc(O)c(O)c1	95.7% (active)
O=C(N/N=C/c1cccnc1)c1ccc(NC(=O)c2ccc(F)cc2)cc1	1.11% (inactive)
C/C(=N\NC(=O)c1cccc(N2CCCC2=O)c1)c1ccc(N)cc1	1.34% (inactive)
COc1cc(C(=O)N/C(=C\c2cn(C)c3ccccc23)C(=O)N2CCOCC2)cc(OC)c1OC	-0.204% (inactive)
COc1ccc(CN2CN(C(C)C)CSC2=S)cc1	0.456% (inactive)
O=C(COC(=O)CN1C(=O)C2CCCCC2C1=O)Nc1ccc(F)c(F)c1F (stereo not given)	1.69% (inactive)
COc1c(C)cc(C(=O)C2CCCN(S(=O)(=O)c3c(C)noc3C)C2)cc1C (stereo not given)	3.35% (inactive)
O=C1C=C(c2cccc(Cl)c2)C[C@@H](c2ccc(F)cc2)C1	-0.428% (inactive)
c1ccc2c(NCC3CCCO3)nc(-c3ccncc3)nc2c1 (stereo not given)	-0.369% (inactive)
S=C1SCN(CCN2CCOCC2)CN1Cc1ccccc1	129% (active)
CC(C)[C@H](NC(=O)N1c2ccccc2NC(=O)[C@@H]1C(C)C)C(=O)N[C@H](C(=O)O)c1ccccc1	-2.11% (inactive)
NS(=O)(=O)c1ccc(CCNS(=O)(=O)c2cccc3cccnc23)cc1	0.112% (inactive)
N#Cc1ccc(Oc2ccc(C(F)(F)F)cc2NC(=O)c2ccc(F)cc2)cc1	-0.147% (inactive)
CCN(Cc1ccccc1)C(=O)CCS(=O)(=O)c1ccc2c(c1)oc(=O)n2C	-2.75% (inactive)
Cc1nc2ccc(NC(=O)c3cccc(S(=O)(=O)N4CCOCC4)c3)cc2s1	1.06% (inactive)
N#Cc1ccc(Oc2cc(C(F)(F)F)nc(-c3ccccn3)n2)cc1	-0.253% (inactive)
COc1ccc(S(=O)(=O)NC(C)C(=O)N2CCCCCC2)cc1 (stereo not given)	-2.32% (inactive)

Compound	activation
Oc1c(CN2CCCC2)cc(COCc2ccccc2)c2cccnc12	37.6% (inactive)
COc1ccc(C(=O)CSc2nnnn2C)c(OC)c1	0.876% (inactive)
COc1ccc(-c2cc(-c3ccc(N)cc3)nc(N)c2C#N)cc1OC	-0.472% (inactive)
O=C(NCCCCO)C(F)(F)C(F)(F)C(F)(F)C(=O)NCCCCO	2.68% (inactive)
CC(=O)Nc1ccc(Nc2nc3c(S(=O)(=O)c4ccc(C)c(C)c4)nnn3c3ccccc23)cc1	0.65% (inactive)
Cc1cccc(CS(=O)(=O)c2ncc(Cl)c(C(=O)Nc3ccc(F)cc3)n2)c1	278% (active)
Cc1cc(C)n(-c2ccc(NC(=O)C3CCCCN3C(=O)c3cccs3)cc2)n1 (stereo not given)	-0.0869% (inactive)
Cn1cc(CN2CCCC(CO)C2)c(-c2ccc(Oc3ccccc3)cc2)n1 (stereo not given)	-1.18% (inactive)
Oc1cc2c(cc1O)CN(C(=S)NCCc1ccc(Cl)cc1)CCC2	58.3% (active)
O=C1C=CC(=O)N1c1ccc(N2CCCCC2)cc1	44.6% (active)
CCOC(=O)CCNC(=O)N1CCCC(C(=O)c2ccccc2SC)C1 (stereo not given)	1.02% (inactive)
COc1ccc(OC)c(-c2csc(NC(=O)C3=NNC(=O)CC3)n2)c1	-1.74% (inactive)
Cc1cccc(NC(=O)c2nc(S(=O)(=O)Cc3ccccc3)ncc2Cl)c1	-9.27% (inactive)
COc1ccc(Cl)cc1S(=O)(=O)N1CCN(CC(=O)C(C)(C)C)CC1	-1.27% (inactive)
COc1ccccc1N=C(C)C1=C(O)COC1=O	-0.0733% (inactive)
COc1ccccc1CNS(=O)(=O)c1cc2c3c(c1)CCC(=O)N3CCC2	2.93% (inactive)
CCN(C(=O)CSc1ncnc2sccc12)c1c(N)n(Cc2ccccc2)c(=O)[nH]c1=O	-3.54% (inactive)
O=C(COc1ccccc1O)NC1CCCC1	3.04% (inactive)
O=C1Nc2cc(Cl)c(Cl)cc2N(O)N1c1ccccc1Cl	0.176% (inactive)
COC(=O)c1ccc(C(=O)Nc2cc(Cl)ccc2Cl)cc1NC(=O)c1ccccc1C	49.7% (active)
CCCCOc1ccc(C(=O)N/C(=C/C=C/c2ccccc2)C(=O)N2CCOCC2)cc1	5.27% (inactive)
CC(C)(C)C(=O)OCc1nc(-c2ccc(O)c(O)c2)cs1	170% (active)

Compound	activation
CCN(C(=O)CSc1nc(N)cc(=O)[nH]1)C1CCS(=O)(=O)C1 (stereo not given)	1.25% (inactive)
CC1(C(=O)N/N=C/c2cc3c(cc2Br)OCO3)CC1(Br)Br (stereo not given)	1.01% (inactive)
Cc1ccc(Nc2nc(N)nc(CN3CCN(Cc4ccccc4)CC3)n2)cc1Cl	0.453% (inactive)
NC(=O)CC[C@@H]1NC(=O)[C@@H]2CCCN2C(=O)c2cc([N+](=O)[O-])cc(F)c2NCCC[C@@H](C(N)=O)NC1=O	-0.0942% (inactive)
CC(=O)Nc1ccc(NC(=O)C(C)OC(=O)c2ccccc2C(=O)c2ccc(Cl)c([N+](=O)[O-])c2)cc1 (stereo not given)	12.1% (inactive)
N#Cc1ccsc1NC(=O)CN1CCN(S(=O)(=O)c2cc(Cl)ccc2Cl)CC1	-1.62% (inactive)
COc1ccc(-c2c(C(C)=O)c(C)nc3sc4c(=O)n(-c5ccc(C)cc5)nnc4c23)cc1	-0.914% (inactive)
COc1ccc(C(=O)NCC2CCCN2S(=O)(=O)c2cccs2)cc1OC (stereo not given)	11.9% (inactive)
COc1ccc(Nc2cc(C)nc(-n3nc(C)cc3C)n2)cc1	62.8% (active)
Cc1nn(CC(=O)NCC2CCCO2)c(=O)c2cc3ccccc3n12 (stereo not given)	-0.347% (inactive)
COc1ccccc1-n1c(SCC(=O)O)nc2sc3c(c2c1=O)CCC3	1.38% (inactive)
Oc1c(CN2CCN(c3ccc(F)cc3)CC2)cc(Cl)c2cccnc12	415% (active)
Cc1cccc(Nc2nc3c(S(=O)(=O)c4ccccc4)nnn3c3ccccc23)c1C	145% (active)
Fc1ccc2nc(-c3ccccc3)nc(SCc3nnc(-c4ccccc4)o3)c2c1	0.865% (inactive)
COc1ccc2c(c1OC)C(=O)OC2Nc1nc(-c2ccccc2)cs1 (stereo not given)	41.7% (active)
COCCSc1nnc(NC(=O)CCS(=O)(=O)Cc2ccccc2)s1	-0.572% (inactive)
Cc1ccc(C(=O)Cc2nnc(C)s2)cc1	1.29% (inactive)
CSc1nnc(NC(=O)c2nc(S(=O)(=O)Cc3ccc(C)cc3)ncc2Cl)s1	72.6% (active)
Cc1ccc(C2NC(=S)NC3=C2N2CCC3CC2)cc1 (stereo not given)	-2.03% (inactive)
COC(=O)c1sccc1NN1C(=O)c2ccccc2C1=O	-0.357% (inactive)
O=[N+]([O-])c1ccc(C=Nc2ccc(Cl)cc2Cl)s1	112% (active)
CCCC1CC(C)(C(=O)Cn2[nH]c(=O)ccc2=O)OC1=O (stereo not given)	1.35% (inactive)
